EBI2 block = EBI2 receptor antagonists, beta-arrestin recruitment, primary screen, cell-based, luminescence, 7a,25-OHC stimulation, uHTS; G-protein coupled receptor 183 (Homo sapiens), P32249; 7a,25-OHC stimulated; inhibition, % at 5 µM; actives 0.81% (n = 360,000); AID 651636, 2012; in the data active = inhibition above about 38%;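 also: enzyme fragment complementation signal reports receptor beta-arrestin coupling in cells; 0% = agonist plus DMSO wells and 100% = wells without agonist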
Target sequence (P32249 whole entry, looked up, the tested form may be a part): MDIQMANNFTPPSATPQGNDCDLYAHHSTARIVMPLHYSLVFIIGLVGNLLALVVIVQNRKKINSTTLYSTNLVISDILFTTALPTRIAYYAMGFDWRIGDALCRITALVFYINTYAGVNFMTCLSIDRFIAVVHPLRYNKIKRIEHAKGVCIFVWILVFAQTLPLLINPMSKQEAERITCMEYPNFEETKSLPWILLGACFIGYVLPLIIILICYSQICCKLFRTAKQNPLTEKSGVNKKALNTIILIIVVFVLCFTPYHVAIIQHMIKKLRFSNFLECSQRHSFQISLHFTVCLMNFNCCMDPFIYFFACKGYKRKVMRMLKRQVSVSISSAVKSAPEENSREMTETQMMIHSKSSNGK
APJ antag = antagonists of human apelin receptor APJ, primary screen, CHO-K1 cells, beta-arrestin complementation, luminescence; inhibition, % at 20 µM; actives 0.32% (n = 330,000); P35414;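 active = inhibition above about 40% at 20 µM, limit read from the data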;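 also: cells challenged with 10 nM apelin-13 agonist together with compound; plate controls were apelin-13 plus DMSO wells for no effect and DMSO wells lacking apelin-13 for full effect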
CXCR6 block = CXCR6 receptor inhibitors, primary screen, cell-based, beta-arrestin, luminescence, CHO-K1 PathHunter, 1536-well; C-X-C chemokine receptor type 6 (Homo sapiens), O00574; inhibition, % at 20 µM; actives 0.36% (n = 360,000); in the data active = inhibition above about 34%, passing the limit was not always enough;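 also: antagonist mode with CXCL16 agonist at 10 nM final; 0% = 10 nM CXCL16 with DMSO and 100% = unstimulated wells without agonist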
APJ ag = agonists of human apelin receptor APJ, primary screen, CHO-K1 cells, PathHunter beta-arrestin, luminescence | P35414 | 0% DMSO wells, 100% apelin | activation, % at 20 µM | actives 0.11% (n = 330,000) | AID 2520, 2010;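 active = activation more than six SD over the plate average, tested at 20 µM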;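 also: 0% = DMSO alone and 100% = apelin-13 at 10 nM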
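system = engineered CHO-K1 APJ arrestin reporter cells | input = 1000 cells per well | timing = overnight seeding, 90 min compound at 25 °C, 1 h detection | measured by = enzyme-fragment complementation luminescence | read-out = beta-arrestin recruitment to APJ as agonist activity, luminescent signal | control set = negative DMSO alone, positive Apelin-13 at 10 nM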
CCR6 antag = CCR6 receptor antagonists, primary screen, cell-based, CHO-K1, luminescence, beta-arrestin, uHTS. actives 0.49% (n = 340,000). AID 493098, 2011. inhibition, % at 20 µM. C-C chemokine receptor type 6 (Homo sapiens), P51684. CHO-K1 CCR6 PathHunter beta-arrestin, CCL20-stimulated;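 active = compounds whose inhibition of the agonist-driven luminescence signal at 20 µM reaches about 50%, limit read from the data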;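 also: cells stimulated with CCL20 at 14 nM final; plate controls were DMSO with CCL20 for no effect and DMSO without agonist for full effect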
EBI2 conf = EBI2 antagonist hit retest, beta-arrestin, confirmation, cell-based, single concentration, luminescence, 7a,25-OHC stimulation; shares compounds with EBI2 block; 7a,25-OHC antagonism; inhibition, % at 5 µM; actives 29% (n = 2,400); AID 651997, 2013;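 active = inhibition of at least 50%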
EBI2 agonist = EBI2 agonist activity of antagonist hits, confirmation, counter-screen for EBI2 antagonist project, cell-based, single concentration, agonist mode, luminescence; shares compounds with EBI2 block; EBI2-expressing cells, 60 min; 0% vehicle, 100% 7α,25-dihydroxycholesterol control; activation, % at 5 µM; 2,400 tested, under 10 active;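 active = activation of at least 50%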
bGal counter = E. coli beta-galactosidase enzyme inhibition, confirmation, counter-screen for EBI2 antagonist project, biochemical, luminescence, single concentration. actives 1% (n = 2,400). inhibition, % at 5 µM. purified beta-galactosidase, luminescent Galacton Star, 15 min. shares compounds with EBI2 block;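 active = replicate-average signal at least 3 plate SD below neutral wells, shown as high inhibition, flagging enzyme-inhibiting false positives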;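 also: 0% = DMSO wells with enzyme and 100% = wells lacking enzyme; higher means stronger loss of beta-gal luminescence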
* = called active by the depositor; · = no result shown. Rows were chosen to be rich in hits. Some 1.5% of all compounds tested hit in one or more screens of this group.

SMILES	EBI2 block	APJ antag	CXCR6 block	APJ ag	CCR6 antag	EBI2 conf	EBI2 agonist	bGal counter
O=C(/C=C/c1ccccc1)CCN1CCOCC1	2	·	4	·	17	·	·	·
CC(C)(C)C1CCC(=O)N(CCOc2ccccc2)CC1 (centres undefined)	52*	6	-1	2	0	17	0	-15
COc1ncccc1C(=O)N1CCCC(N2CCN(c3cccc(Cl)c3)CC2)C1 (centres undefined)	-7	-16	24	-1	-6	·	·	·
O=[N+]([O-])c1ccc(N2CCC(=NOCc3ccc(Cl)cc3)CC2)cc1	53*	6	-2	-1	18	26	-1	-8
COc1cc(S(=O)(=O)NC2CCCC2)ccc1-n1cnnn1	-7	-1	-10	1	19	·	·	·
COc1ccc(S(=O)(=O)N2CCC(C(=O)NCc3ccc(C)cc3)CC2)cc1	66*	7	3	1	12	55*	2	8
O=C1N=C(N2CCCCC2)SC1=C1CCCCC1	-3	8	-1	-3	5	·	·	·
O=c1c2oc3ccccc3c2ncn1Cc1ccccc1Cl	5	10	-2	-6	-7	·	·	·
CC(C)(C)OC(=O)N1CCCN(C(=O)c2ccc(Cl)cc2)CC1	-1	13	-14	-2	9	·	·	·
COc1ccc(C(=O)N2CCC(C(=O)N3CCN(c4ccccc4)CC3)CC2)cc1	22	-17	11	-2	15	·	·	·
Cc1ccc(CNC(=O)c2cc(-c3cc(C)cc(C)c3O)n[nH]2)cc1	34	2	-4	-1	8	·	·	·
CN(C)c1ccc(N=Nc2ccc(S(N)(=O)=O)cc2)cc1	10	24	20	-8	29	·	·	·
C/C(=N/NC(=O)c1ccncc1)C1=C(O)CC(C)(C)CC1=O	-8	0	25	-1	5	·	·	·
COc1ccc(/C(N)=N/OC(=O)c2cccc([N+](=O)[O-])c2)cc1OC	5	-38	-8	20	-3	·	·	·
CN(C)S(=O)(=O)c1ccc(SCC(=O)Nc2cccc(S(=O)(=O)N3CCCC3)c2)nc1	0	·	3	·	6	·	·	·
CC(=O)OCC1OC(n2cc(F)c(=O)[nH]c2=O)C(OC(C)=O)C1OC(C)=O (centres undefined)	-11	6	-5	-4	14	·	·	·
COC(=O)/C=C1\C(=O)N(c2nc3ccccc3s2)C(=S)N1c1ccc(F)cc1	89*	-8	4	1	-6	90*	1	1
CC(C)(C)CC(C)(C)NC(=O)CSCC(=O)Nc1ccc2ccccc2c1	71*	-12	-2	3	14	47	-1	-6
O=C(/C=C/c1cccc([N+](=O)[O-])c1)N1CCN(S(=O)(=O)c2cccs2)CC1	47*	-6	1	-1	7	41	0	7
OC(COc1ccccc1)CN1CCN(c2ccccc2)CC1 (centres undefined)	11	·	-1	·	13	·	·	·
O=C(Nc1ccccc1)N1CCC(c2nc(-c3ccc(S(=O)(=O)N4CCOCC4)cc3)no2)CC1	45*	16	-1	-4	0	27	0	11
CC(=O)Nc1ccc(Nc2nc(-c3sc(C)nc3C)cs2)cc1	1	-17	-4	5	5	·	·	·
N#Cc1nc(COc2ccc(Br)cc2)oc1N1CCN(Cc2ccccc2)CC1	43*	·	0	·	15	15	-1	-7
Cc1ccc(/C=C/C(=O)N2CCN(c3cccc(C(F)(F)F)c3)CC2)cc1	83*	-8	1	1	9	76*	1	-3
COc1cc(-c2ccc3sc(-c4ccsc4)c(C#CCO)c3c2)cc(OC)c1OC	-2	-5	-11	1	-9	·	·	·
SMILES	EBI2 block	APJ antag	CXCR6 block	APJ ag	CCR6 antag	EBI2 conf	EBI2 agonist	bGal counter
COc1ccc(CNc2ccccc2)cc1Br	-5	16	2	-4	21	·	·	·
CC(C)CNS(=O)(=O)c1cc2c3c(c1)CCC(=O)N3CCC2	-7	2	3	-3	5	·	·	·
CCc1ccc(CN(Cc2cccnc2)C(=O)/C=C/c2ccc(OC)cc2)cc1	62*	-17	10	-2	15	27	-1	-3
CCOC(=O)N1CCN(C(=O)c2cc3c(s2)-c2c(C)cccc2OC3)CC1	91*	16	-4	-2	12	87*	1	-6
Cc1ccc(NC(=S)NCc2ccccn2)cc1	-6	-11	-4	-1	-2	·	·	·
N#Cc1c(N2CCN(C(=O)c3ccccc3Cl)CC2)nc(-c2ccccc2)c2c1CCCC2	15	22	16	1	17	·	·	·
O=C(c1ccc(Br)s1)N1CCN(C/C=C/c2ccccc2)CC1	43*	-22	5	-1	-2	16	-1	-5
CCN(CC)S(=O)(=O)c1ccc2c(c1)nc(SCC(=O)N1CCCCCC1)n2-c1ccc(OC)cc1	47*	12	11	1	15	56*	1	1
CCCn1c(N)c(C(=O)CN(C)CC(=O)Nc2c(Cl)cccc2Cl)c(=O)[nH]c1=O	-15	-9	3	-4	7	·	·	·
COCCNc1nc(NCCOc2ccccc2Cl)c2sc(-c3ccccc3)cc2n1	40*	·	16	·	·	23	-2	-3
COc1ccc(OCC(=O)Nc2cc(-c3nn(C)c(=O)c4ccccc34)ccc2N2CCOCC2)cc1	12	6	1	4	7	·	·	·
O=C(Nc1ccc(Oc2ccccc2)nc1)C1CCCCN1Cc1ccc(OCCO)cc1 (centres undefined)	66*	-22	-10	10	2	42	-1	12
CCCCn1nnnc1C(c1cc2ccccc2o1)N1CCN(c2ncccc2C#N)CC1 (centres undefined)	48*	·	2	·	·	37	0	-16
